From PubChem BioAssay
Kir21 block: Kir2.1 (mouse) channel inhibition. actives 0.85% (n = 310,000). B-score at 10 µM. HEK293-Kir2.1, FluxOR thallium flux fluorescence; hits give low values;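 active = fluorescence ratio B-score at or below minus 3 SD of library scores, with starting-brightness B-score within 2 SD, cut at about -4.2 in these data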;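 also: channel flux triggered by added potassium and thallium sulfate stimulus; B-score of peak minus minimum fluorescence over baseline after thallium stimulus; more negative B-score means stronger Kir2.1 block with less thallium influx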
TRPC4 inh: TRPC4 (mouse) channel inhibition | actives 0.39% (n = 300,000) | Q9QUQ5 | B-score at 10 µM | AID 2247 | HEK293 TRPC4beta/mu-opioid, DAMGO-evoked Fluo4 calcium flux; hits give low values;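 active = B-score over 3 SD under the library average, no early fluorescence shift, positive overall ratio signal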
Target sequence (Q9QUQ5 whole entry, looked up): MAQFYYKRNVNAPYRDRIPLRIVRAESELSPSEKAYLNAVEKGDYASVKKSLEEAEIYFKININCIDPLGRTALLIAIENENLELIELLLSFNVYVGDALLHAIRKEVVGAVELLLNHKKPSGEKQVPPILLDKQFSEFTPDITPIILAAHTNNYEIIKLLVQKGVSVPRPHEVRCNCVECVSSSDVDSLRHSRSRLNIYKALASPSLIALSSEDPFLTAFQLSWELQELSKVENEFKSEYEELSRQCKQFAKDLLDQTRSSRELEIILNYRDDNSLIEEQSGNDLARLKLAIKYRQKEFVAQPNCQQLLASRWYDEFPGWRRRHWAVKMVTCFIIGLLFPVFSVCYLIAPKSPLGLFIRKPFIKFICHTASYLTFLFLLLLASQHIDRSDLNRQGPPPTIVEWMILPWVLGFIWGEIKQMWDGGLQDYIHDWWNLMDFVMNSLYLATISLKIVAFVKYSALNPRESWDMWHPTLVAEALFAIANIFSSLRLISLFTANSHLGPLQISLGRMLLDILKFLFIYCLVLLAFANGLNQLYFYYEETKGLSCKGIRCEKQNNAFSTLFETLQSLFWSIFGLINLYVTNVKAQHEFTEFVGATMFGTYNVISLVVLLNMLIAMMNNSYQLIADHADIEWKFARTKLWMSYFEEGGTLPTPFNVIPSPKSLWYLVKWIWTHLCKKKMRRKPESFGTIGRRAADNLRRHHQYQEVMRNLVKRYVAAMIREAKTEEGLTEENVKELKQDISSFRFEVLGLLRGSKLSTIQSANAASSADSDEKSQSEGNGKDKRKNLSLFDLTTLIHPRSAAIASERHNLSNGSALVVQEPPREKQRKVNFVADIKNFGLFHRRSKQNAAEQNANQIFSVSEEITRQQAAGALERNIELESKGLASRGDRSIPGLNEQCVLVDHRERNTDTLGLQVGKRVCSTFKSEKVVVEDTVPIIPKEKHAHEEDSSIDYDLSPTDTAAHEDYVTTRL
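Assay system: HEK293 cells with stable TRPC4beta plus mu-opioid receptor expression; Probe or stimulus: DAMGO in two steps, submaximal then maximal; Dosing: single-point compound dosing; Measured by: Fluo4 calcium-dye fluorescence, kinetic read; Read-out basis: B score from integrated Fluo4 fluorescence ratio.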
TRPC6 activator: activates the mouse TRPC6 cation channel; Q61143; HEK293-TRPC6 membrane potential dye fluorescence; hits give high values; B-score at 10 µM; actives 0.13% (n = 310,000);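 active = B-score of the integrated fluorescence ratio above library mean plus 3 SD, and starting fluorescence ratio within library mean plus 5 SD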;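 also: higher score means more depolarization so channel activation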
TRPC4 agonist: TRPC4 (mouse) channel activation; actives 0.49% (n = 310,000); Q9QUQ5; HEK293 TRPC4beta/mu-opioid, Fluo4 calcium fluorescence; hits give high values; B-score at 10 µM;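 active = B-score above 5 SD of library B-scores, and initial fluorescence ratio not above library mean plus 5 SD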;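 also: positive B-score marks a calcium rise read as TRPC4 activation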
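System: HEK293 cells stably co-expressing mouse TRPC4beta and mu-opioid receptor; Schedule: Fluo4 dye loading 45 min at room temperature, 110 s recording; Detection: Fluo4 fluorescence, kinetic; Evaluation: B-scored integrated calcium fluorescence ratio; Controls: buffer (low) and maximal DAMGO (high).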
TRPC4 potent: TRPC4 (mouse) allosteric potentiation; AID 2227; B-score at 10 µM; Q9QUQ5; actives 0.42% (n = 310,000); HEK293 TRPC4beta/mu-opioid, DAMGO EC20, Fluo-4 Ca2+ flux; hits give high values;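 active = B-score of calcium response area above 5 SD of library B-scores, with initial fluorescence ratio within 5 SD of library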
TRPC6 inhibitor: blocks the mouse TRPC6 cation channel; HEK293-TRPC6, membrane potential dye, ACh-evoked depolarization; hits give low values; B-score at 10 µM; actives 1.1% (n = 310,000);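 active = B-score under library mean minus 3 SD, initial fluorescence not abnormally high, positive integrated signal ratio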;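 also: B-score derived from integrated fluorescence ratio over the kinetic read; more negative B-score means stronger inhibition of depolarization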
TRPC4 sel inh 2: second check of whether TRPC6 inhibitors also affect mouse TRPC4; AID 2776; inhibition, % at 10 µM; HEK293 TRPC4/MOR, membrane potential dye fluorescence; channel activated by saturating DAMGO dose; shares compounds with TRPC6 inhibitor; actives 42% (n = 920);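 active = compounds whose fluorescence signal differed from control wells by over 3 SD, either direction, in both duplicate plates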
TRPC4 spec: selectivity of TRPC6 inhibitors: effect on mouse TRPC4; shares compounds with TRPC6 inhibitor; HEK293 TRPC4/mu-opioid, membrane potential fluorescence; activity change, negative = inhibition, % at 10 µM; actives 61% (n = 920);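 active = rise or fall in signal beyond 3 SD of buffer-only wells in both replicate plates, either sign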;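 also: integrated kinetic ratio of fluorescence range over baseline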
HEK293 MPD ctr 2-1: second counter-screen for TRPC6 inhibitors: parental HEK293 cells. shares compounds with TRPC6 inhibitor. parental HEK293 membrane potential dye fluorescence; maximal acetylcholine challenge after compound addition. signal change vs control, % at 10 µM. actives 31% (n = 920). AID 2779;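 active = membrane potential signal moving either way by over 3 SD of the maximum-effect control, in both duplicate plates, meaning non-specific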
HEK293 MPD ctr-1: parental HEK293 nonspecific activity of TRPC6 inhibitors; shares compounds with TRPC6 inhibitor; parental HEK293 membrane potential dye fluorescence; membrane potential signal change, % at 10 µM; actives 60% (n = 920); AID 2780;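 active = membrane potential signal shifting up or down by more than 3 SD of buffer-only wells, on both duplicate plates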
HEK293 MPD ctr-2: checks TRPC6 modulator effects in parental HEK293 cells; membrane potential signal change, % at 10 µM; membrane potential dye fluorescence; shares compounds with TRPC6 inhibitor; actives 51% (n = 2,400);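 active = membrane potential signal moves up or down beyond 5 SD from buffer-only wells, on both duplicate plates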
HEK293 MPD ctr 2-2: second counter-screen for TRPC6 modulators: effect in parental HEK293 cells; shares compounds with TRPC6 inhibitor; membrane potential dye fluorescence; after compound, maximal acetylcholine stimulation; inhibition, % at 10 µM; actives 14% (n = 2,400);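 active = membrane potential signal drops by more than 5 SD from the mean control signal, in both duplicate plates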
TRPC4/MOR mod: tests whether TRPC6 modulators also affect mouse TRPC4; AID 488927; shares compounds with TRPC6 inhibitor; HEK293 TRPC4/mu-opioid, membrane potential fluorescence; percent change from control (negative = decrease, positive = increase), % at 10 µM; actives 69% (n = 2,400);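 active = membrane potential signal moved up or down beyond 5 SD of buffer control wells, in both duplicate plates, actives on both sides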
TRPC4 ctr inh 2: second selectivity test of TRPC6 modulators against mouse TRPC4; shares compounds with TRPC6 inhibitor; HEK293 TRPC4/mu-opioid, membrane potential dye fluorescence; stimulated with maximal-effect DAMGO; inhibition, % at 10 µM; actives 55% (n = 2,400); AID 488928;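 active = drop in membrane potential signal beyond 5 SD of the control wells in both duplicate plates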;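 also: TRPC4 counter screen for TRPC6 hits run under conditions tuned for TRPC6 not TRPC4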
TRPC6 block conf: confirmation of mouse TRPC6 inhibitors | actives 43% (n = 3,300) | HEK293-TRPC6, membrane potential dye, ACh-evoked depolarization | inhibition, % at 10 µM | shares compounds with TRPC6 inhibitor;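 active = fluorescence ratio falls more than 5 SD below the full-stimulation control mean, in both duplicate runs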;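 also: integrated fluorescence ratio of peak minus minimum over baseline after agonist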
TRPC6 act conf: confirmation of mouse TRPC6 activators | shares compounds with TRPC6 inhibitor | HEK293-TRPC6 membrane potential dye fluorescence, FDSS | activation, % at 10 µM | actives 11% (n = 2,800) | AID 488961;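 active = ratio signal rise beyond 5 SD above unstimulated control wells' mean, seen in both duplicate runs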
Large screens that a line does not name were inactive (follow-up assays come after a bar, where shown). The list is not random: actives were taken first. Their share in the collection is about 3%.

CCN(CC)CCNC(=O)c1ccc2c(=O)n(C3CCCC3)c(=S)[nH]c2c1	TRPC6 inhibitor -6.76 | TRPC4 sel inh 2 inactive | TRPC4 spec inactive | HEK293 MPD ctr 2-1 inactive | HEK293 MPD ctr-1 inactive | TRPC6 block conf inactive | TRPC6 act conf inactive
Cc1ccc(C)c2[nH]c(=O)c(CN(CCN3CCCC3)C(=O)Nc3cccc(Cl)c3)cc12	TRPC6 inhibitor -6.8 | HEK293 MPD ctr-2 inactive | HEK293 MPD ctr 2-2 67% | TRPC4/MOR mod inactive | TRPC4 ctr inh 2 80% | TRPC6 block conf 60% | TRPC6 act conf inactive
Cn1cnc([N+](=O)[O-])c1SCCO	none
CCOC(=O)C1(Cc2ccccc2)CCN(Cc2ccc(C3CCCCO3)s2)CC1 (stereo not drawn)	none
COc1ccc(-c2noc(CNC(=O)CCCN3C(=O)[C@H]4CC=CC[C@H]4C3=O)n2)cc1	none
Cc1cc(NCCNC2=CC(=O)CCC2)nc2ccccc12	TRPC6 inhibitor -5.47 | HEK293 MPD ctr-2 -167.5% | HEK293 MPD ctr 2-2 inactive | TRPC4/MOR mod -27.0% | TRPC4 ctr inh 2 31.0% | TRPC6 block conf inactive | TRPC6 act conf inactive
COc1ccc2c(c1)[nH]c1c(N3CCN(Cc4ccc5c(c4)OCO5)CC3)ncnc12	none
Cc1ccc(S(=O)(=O)Nc2nc3ccccc3nc2NCC2CCCO2)c(C)c1 (stereo not drawn)	TRPC6 activator 14.2 | HEK293 MPD ctr-2 inactive | HEK293 MPD ctr 2-2 inactive | TRPC4/MOR mod inactive | TRPC4 ctr inh 2 inactive | TRPC6 block conf inactive | TRPC6 act conf inactive
COCCSc1nnc(NC(=O)CCS(=O)(=O)c2ccccc2)s1	none
COCCn1cc(C(=O)c2cc(Br)ccc2O)cc(C#N)c1=O	none
CC(=O)c1cccc(NC(=O)c2ccc(C(=O)Nc3cccc(C(C)=O)c3)nc2)c1	none
COc1cccc(CNCc2ccc(OC)c3ccccc23)c1OC	none
Cc1ccc(SC(=O)c2c([N+](=O)[O-])c(C)nn2C)cc1	TRPC6 inhibitor -7.2 | TRPC4 sel inh 2 inactive | TRPC4 spec inactive | HEK293 MPD ctr 2-1 -5.5% | HEK293 MPD ctr-1 inactive | TRPC6 block conf 76% | TRPC6 act conf inactive
CCN(CC)S(=O)(=O)c1cccc(NC(=O)CNC2CCCCCC2)c1	TRPC6 inhibitor -6.5 | HEK293 MPD ctr-2 inactive | HEK293 MPD ctr 2-2 inactive | TRPC4/MOR mod inactive | TRPC4 ctr inh 2 66% | TRPC6 block conf 43% | TRPC6 act conf inactive
O=C(COc1ccccc1)N(Cc1ccco1)c1ccc(O)cc1	none
O=C(O)C1Cc2c([nH]c3ccccc23)C(c2ccc3c(c2)OCO3)N1 (stereo not drawn)	none
CCOc1ccc(N(C(C)C(=O)Nc2ccc(OC)cc2)S(C)(=O)=O)cc1 (stereo not drawn)	TRPC6 inhibitor -6.36 | HEK293 MPD ctr-2 inactive | HEK293 MPD ctr 2-2 inactive | TRPC4/MOR mod inactive | TRPC4 ctr inh 2 inactive | TRPC6 block conf inactive | TRPC6 act conf inactive
CC(C)Cn1c(N)c(C(=O)COC(=O)CCc2nc3ccccc3s2)c(=O)n(C)c1=O	none
COc1ccc2nc(C)cc(N3CCOCC3)c2c1	TRPC6 inhibitor -11.6 | HEK293 MPD ctr-2 -427.5% | HEK293 MPD ctr 2-2 100.0% | TRPC4/MOR mod -60.0% | TRPC4 ctr inh 2 67.0% | TRPC6 block conf 76.0% | TRPC6 act conf inactive
CCOc1ccc(Nc2cc(C)nc3c(C)cccc23)cc1	TRPC6 inhibitor -5.49 | HEK293 MPD ctr-2 -86.0% | HEK293 MPD ctr 2-2 inactive | TRPC4/MOR mod -22.5% | TRPC4 ctr inh 2 52.5% | TRPC6 block conf 43.0% | TRPC6 act conf inactive
CCOC(=O)c1c(C)[nH]c(C(=O)CC(=O)OC)c1C	none
CC(Cc1ccccc1)NC(=O)CC(c1ccccc1)c1ccccc1O (stereo not drawn)	none
OCC(Cc1ccccc1)Nc1c2ccccc2nc2ccccc12 (stereo not drawn)	Kir21 block -8.64, TRPC6 inhibitor -8.99 | HEK293 MPD ctr-2 inactive | HEK293 MPD ctr 2-2 inactive | TRPC4/MOR mod -88.0% | TRPC4 ctr inh 2 69.5% | TRPC6 block conf 54.5% | TRPC6 act conf inactive
O=C(O)c1cc(Br)ccc1NS(=O)(=O)c1cccc2nsnc12	TRPC6 activator 12.8 | HEK293 MPD ctr-2 inactive | HEK293 MPD ctr 2-2 inactive | TRPC4/MOR mod 15.5% | TRPC4 ctr inh 2 inactive | TRPC6 block conf inactive | TRPC6 act conf 33.5%
O=C(NNS(=O)(=O)c1ccc2ccccc2c1)C1CCN(Cc2ccccc2)CC1	TRPC6 inhibitor -18 | TRPC4 sel inh 2 inactive | TRPC4 spec 4.8% | HEK293 MPD ctr 2-1 0.0% | HEK293 MPD ctr-1 5.2% | TRPC6 block conf 82.9%
COc1ccccc1CNC(=O)C1CCN(Cc2nc(-c3cccc(Cl)c3)oc2C)CC1	TRPC6 inhibitor -9.5 | HEK293 MPD ctr-2 115% | HEK293 MPD ctr 2-2 inactive | TRPC4/MOR mod 15% | TRPC4 ctr inh 2 97% | TRPC6 block conf inactive
Cc1ccnc(NC(=O)CNC(=O)Cc2cccc3ccccc23)c1	none
O=C(NNS(=O)(=O)c1ccc(F)cc1)C1CCN(Cc2cccc(F)c2)CC1	TRPC6 inhibitor -5.02 | HEK293 MPD ctr-2 inactive | HEK293 MPD ctr 2-2 inactive | TRPC4/MOR mod inactive | TRPC4 ctr inh 2 inactive | TRPC6 block conf inactive | TRPC6 act conf inactive
COc1ccc(N=Nc2c(C)[nH]c3ccccc23)cc1	none
